Series [1] relates to Mycobacterium tuberculosis. Kind of series: Antibacterial activity against Mycobacterium tuberculosis H37Rv ATCC 27294 after 24 hrs by alamar blue assay. It is filed as functional. As to conditions: H37Rv ATCC 27294, 24 h. Summed up: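 Microplate Alamar Blue assay on M. tuberculosis ATCC 27294 in Middlebrook 7H9 broth, with compounds serially diluted on the plate (final 0.01–20.0). Water in the outer wells limited evaporation. Sealed plates were incubated at 37 C for five days, then a fresh 1:1 Alamar Blue/10% Tween 80 mix was added for 24 h. MIC is the lowest concentration preventing the blue-to-pink change.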
(The colour change of resazurin is a common sign of viable cells or microbes.)

Series [2] in a line: Partition coefficient, log P of the compound. Particulars: octanol/water. It is filed as physicochemical. Summed up:
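Computed in silico from structure with an online molecular-property calculation server's logP method, not measured by experimental partitioning.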

A word on the MIC: it is the smallest concentration in the dilution series that meets the test's criterion for growth inhibition. For orientation: logP means the decadic logarithm of the partition coefficient of the neutral form, usually between octanol and water.

Structures are written as SMILES. Converted amounts (≈) assume the structure as drawn.

In series [1], `N[C@@H](Cc1ccccc1)[C@H](O)CNCc1ccc2c(c1)OCO2` displayed an MIC of 318 µM (≈ 100 µg/mL). In series [2], this molecule showed a logP of 1.41.

Molecule `COc1ccc(S(=O)(=O)N(Cc2ccc3c(c2)OCO3)C[C@@H](O)[C@@H](N)Cc2ccccc2)cc1` returned an MIC in series [1] of 51.6 µM (≈ 25 µg/mL). In series [2], this molecule gave a logP of 2.62.

`N[C@@H](Cc1ccccc1)[C@H](O)CN(Cc1ccc2c(c1)OCO2)S(=O)(=O)c1ccc(Br)cc1` yielded an MIC in series [1] of 23.5 µM (≈ 12.5 µg/mL). The same molecule yielded a logP in series [2] of 3.37.

With `CC[C@@H](CO)NCCN[C@@H](CC)CO` [ETHAMBUTOL], the MIC in series [1] amounted to 15.9 µM (≈ 3.25 µg/mL). For the same molecule, in series [2], the logP worked out at 0.35.

Molecule `Cc1ccc(S(=O)(=O)N(Cc2ccc3c(c2)OCO3)C[C@@H](O)[C@@H](N)Cc2ccccc2)cc1` came in with an MIC in series [1] of 106 µM (≈ 49.7 µg/mL). Also, the logP in series [2] stood at 3.01.

In series [1], `CC(C)(C)OC(=O)N[C@@H](Cc1ccccc1)[C@H](O)CN(Cc1ccc2c(c1)OCO2)S(=O)(=O)c1ccc([N+](=O)[O-])cc1` displayed an MIC of over 500 µM. This molecule had a logP in series [2] of 6.26.

The molecule `CC(C)(C)OC(=O)N[C@@H](Cc1ccccc1)[C@H](O)CN(Cc1ccc2c(c1)OCO2)S(=O)(=O)c1ccc(F)cc1` yielded an MIC in series [1] of over 500 µM. This molecule also gave a logP in series [2] of 5.38.

Molecule `CC(C)(C)OC(=O)N[C@@H](Cc1ccccc1)[C@H](O)CNCc1ccc2c(c1)OCO2` returned an MIC in series [1] of 241 µM (≈ 99.9 µg/mL). This molecule gave a logP in series [2] of 5.15.

Molecule `N[C@@H](Cc1ccccc1)[C@H](O)CN(Cc1ccc2c(c1)OCO2)S(=O)(=O)c1ccc([N+](=O)[O-])cc1` showed an MIC in series [1] of over 500 µM. The same molecule displayed a logP in series [2] of 2.52.

For the molecule `N[C@@H](Cc1ccccc1)[C@H](O)CN(Cc1ccc2c(c1)OCO2)S(=O)(=O)c1ccc(F)cc1`, the MIC in series [1] amounted to 211 µM (≈ 99.7 µg/mL). Further, the logP in series [2] came to 1.64.

For the molecule `COc1ccc(S(=O)(=O)N(Cc2ccc3c(c2)OCO3)C[C@@H](O)[C@H](Cc2ccccc2)NC(=O)OC(C)(C)C)cc1`, the MIC in series [1] was over 500 µM. The molecule also returned a log partition coefficient (logP) in series [2] of 6.36.

On to `CC(C)(C)OC(=O)N[C@@H](Cc1ccccc1)[C@H](O)CN(Cc1ccc2c(c1)OCO2)S(=O)(=O)c1ccc(Br)cc1`, for which the MIC in series [1] was over 500 µM. In series [2], this molecule returned a log partition coefficient (logP) of 7.11.

As for `CC(C)(C)OC(=O)N[C@@H](Cc1ccccc1)[C@H](O)CN(Cc1ccc2c(c1)OCO2)S(=O)(=O)c1ccc(N)cc1`, the MIC in series [1] was over 500 µM. In addition, the logP in series [2] was determined as 6.47.

Take `Cc1ccc(S(=O)(=O)N(Cc2ccc3c(c2)OCO3)C[C@@H](O)[C@H](Cc2ccccc2)NC(=O)OC(C)(C)C)cc1`: in series [1], the MIC is over 500 µM. The logP in series [2] came out at 6.75.

Values taken from ChEMBL document CHEMBL1687895, “Synthesis and anti-mycobacterial activity of novel amino alcohol derivatives” (Eur J Med Chem, 2011).
